Experimental findings from ChEMBL document CHEMBL5154719, “Probing Embryonic Development Enables the Discovery of Unique Small-Molecule Bone Morphogenetic Protein Potentiators” (J Med Chem, 2022) are described below.

Assay [1] deals with Embryonic stem cell. Put plainly: Induction of cardiac differentiation in mouse ESC transfected with Myh6-GFP treated for 48 hrs and measured after 4 to 6 days by imaging analysis. Particulars: time 4-6 day. The class given is functional, cell-based.
Assay [2] has as its system Embryonic stem cell. Put plainly: Induction of cardiac differentiation in mouse ESC transfected with Myh6-GFP treated for 48 hrs and measured after 3 to 6 days by imaging analysis. The assay is classed as functional, cell-based. Particulars: time 3-6 day. In a few lines: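 mESC-Myh6-GFP seeded on 0.1% gelatine at 500 cells/well in LIF-free medium to differentiate spontaneously (day 0). Inhibitors given dose-dependently for 48 h over the stated day windows. Medium later changed to complete LIF-free medium. On day 11, cells PFA-fixed and DAPI-stained. GFP+ cardiomyocytes quantified by high-content imaging, normalized to DMSO; mean ± SEM.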

Assay [3] has as its system C2C12. Put plainly: Potentiation of BMP receptor in mouse C2C12 cells assessed as decrease in cytoplasmic Smad2 level incubated for 24 hrs in presence of […]/BMP by Western blot analysis. The class given is cell-based. Particulars: filed as activator. In a few lines: (§1)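 C2C12 cells exposed to compound with TGFβ-2 (10 ng/mL) for 24 h; for nuclear readout, a further 30 min BMP-4 at 2 ng/mL. Cytoplasmic and nuclear fractions isolated in HEPES buffers, pH 7.5, with phosphatase and protease inhibitors. Smads detected by Western blot, luminescence normalized to total protein per lane (trichloroethanol stain), then to DMSO.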
On the technique in general: Immunoblotting shows a protein as a band on a membrane.

For the next assay, the system named is SAOS-2. Put plainly: Induction of osteoblastic mineralization in human SAOS-2 cells at 25 nM followed by BMP-4 addition measured after 11 days of osteogenic differentiation. The assay is classed as functional, cell-based. To be noted: time 11.0 day. The essentials: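 SaOS-2 cells, 8×10³ cells/well, in osteogenic medium (10 mM β-glycerophosphate, 0.2 mM ascorbic acid, 10 nM dexamethasone) with 2 ng/mL BMP-4 or BMP-2 for 11 days. Medium and compound changed every 3 days; ascorbate refreshed daily; DMSO 0.01% vehicle. Mineralization by von Kossa staining; stained area quantified from at least four images per condition at 100× magnification.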

Assay [4] can be described thus: Inhibition of DMH-1 induced cardiogenesis in mouse ESC transfected with Myh6-GFP. The class given is functional, cell-based. Particulars: embryonic stem cell. The essentials: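 mESC-Myh6-GFP, 500 cells/well on gelatine, LIF-free medium from day 0. On day 3, compounds added (triplicates for IC50) with DMH-1 at 0.5 μM final, 0.2% DMSO, 6% FBS; 24 h. Medium then changed, refreshed days 7 and 9. Day 11: PFA fixation, DAPI stain, automated imaging of GFP intensity and cell count, normalized to DMH-1. Cell count below 70% of DMH-1 flagged as cytotoxic.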

Assay [5] has as its system C2C12. Put plainly: […] of osteoblastogenesis in mouse C2C12 cells assessed as upregulation of Runx2 gene expression in presence of BMP4 at 1 uM measured after 72 hrs. The class given is functional, cell-based. The essentials: (§2)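 C2C12 cells plated at 1 × 10⁵ cells/well and treated with compound (1 μM) plus BMP-4 (7.5 ng/mL) or DMSO for 72 h. RNA isolated and transcripts quantified by qRT-PCR using the ΔΔCp method. Mean of triplicates ± SD, normalized to DMSO.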

The subject of assay [6] is C2C12. Put plainly: Potentiation of BMP receptor in BMP-4 stimulated mouse C2C12 cells assessed as decrease in cytoplasmic Smad2 level preincubated for 24 hrs followed by BMP-4 stimulation and measured after 30 mins in presence of […]/BMP by Western blot analysis. The class given is cell-based. Particulars: filed as activator, time 24.5 hrs. In a few lines:
as §1

Assay [7] concerns C2C12. Put plainly: […] of osteoblastogenesis in mouse C2C12 cells assessed as upregulation of Col1a1 gene expression in presence of BMP4 at 1 uM measured after 72 hrs. The assay is classed as functional, cell-based. The essentials:
as §2

Assay [8] concerns C2C12. Put plainly: […] of osteoblastogenesis in mouse C2C12 cells assessed as upregulation of Ocn gene expression in presence of BMP4 at 1 uM measured after 72 hrs. The class given is functional, cell-based. In a few lines: as §2
Assay [9] has as its system C2C12. Put plainly: […] of osteoblastogenesis in mouse C2C12 cells assessed as upregulation of Opn gene expression in presence of BMP4 at 1 uM measured after 72 hrs. The class given is functional, cell-based. In a few lines:
as §2

Assay [10] concerns C2C12. Put plainly: […] of osteoblastogenesis in mouse C2C12 cells assessed as upregulation of Alp gene expression in presence of BMP4 at 1 uM measured after 72 hrs. The assay is classed as functional, cell-based. The essentials: as §2
The test system of assay [11] is C2C12. Put plainly: Potentiation of BMP receptor in mouse C2C12 cells assessed as increase in Id2 gene expression level incubated for 24 hrs by qRT-PCR analysis. Particulars: filed as activator. Background: Quantitative PCR measures a nucleic acid by following its amplification.
Assay [12] has as its system C2C12. Put plainly: Induction of BMP-dependent osteogenesis in mouse C2C12 cells incubated for 72 hrs. The class given is functional, cell-based. The essentials: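 C2C12 myoblasts, 2000 cells/well in DMEM with 6% heat-inactivated FBS, grown 16 h; compounds added in triplicate, then BMP-4 at 7.5 ng/mL; 72 h. ALP activity read by luminescence after lysis with CDP-Star substrate, 1 h at room temperature in the dark. Activity with 7.5 ng/mL BMP-4 in DMSO set to 100%. EC50 by curve fitting.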

For assay [13], the system named is C2C12. Put plainly: […] of osteoblastogenesis in mouse C2C12 cells assessed as upregulation of Osx gene expression in presence of BMP4 at 1 uM measured after 72 hrs. The class given is functional, cell-based. In a few lines:
as §2

The subject of assay [14] is C2C12. Put plainly: Potentiation of BMP receptor in mouse C2C12 cells assessed as increase in Id1 gene expression level incubated for 24 hrs by qRT-PCR analysis. To be noted: filed as activator.
The target of assay [15] is Glycogen synthase kinase-3 beta (Homo sapiens, UniProt P49841). Put plainly: Inhibition of GSK3beta (unknown origin).
Assay [16] can be described thus: Induction of alkaline phosphatase activation in mouse C2C12 cells assessed as fold increase incubated in presence of 50 ng/ml BMP4 at 1 uM relative to BMP4 alone. The class given is functional.

Calls of active or inactive are those of the source. The rule behind the calls is not given here.

Glycogen synthase kinase-3 beta, sequence (P49841 whole entry): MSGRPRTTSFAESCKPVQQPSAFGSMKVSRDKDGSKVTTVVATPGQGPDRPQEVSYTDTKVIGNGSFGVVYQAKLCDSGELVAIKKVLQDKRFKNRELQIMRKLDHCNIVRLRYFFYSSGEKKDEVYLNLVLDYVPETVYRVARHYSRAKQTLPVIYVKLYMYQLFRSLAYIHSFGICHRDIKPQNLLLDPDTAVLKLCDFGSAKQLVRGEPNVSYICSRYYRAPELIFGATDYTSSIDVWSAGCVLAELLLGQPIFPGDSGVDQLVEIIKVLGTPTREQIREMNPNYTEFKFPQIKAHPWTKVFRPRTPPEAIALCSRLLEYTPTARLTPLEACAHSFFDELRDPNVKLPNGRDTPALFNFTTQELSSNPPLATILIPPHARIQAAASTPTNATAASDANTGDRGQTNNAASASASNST

In the case of `NC(=O)c1ccc(-c2nc(-c3ccccn3)c(-c3ccc4c(c3)OCO4)[nH]2)cc1`, in the assay on Embryonic stem cell [1], the outcome was Active.

In the case of `c1cc(-c2cnn3cc(-c4ccc(OCCN5CCCCC5)cc4)cnc23)ccn1`, in the assay with Embryonic stem cell [2], the outcome was Active.

In the case of `O=c1c(-c2ccc(C(F)(F)F)cc2)c(-n2cncn2)oc2ccccc12`, the outcome with C2C12 [3], in the assay with SAOS-2, with C2C12 [5], with C2C12 [6], in the assay on C2C12 [7] and with C2C12 [8] was Active. The outcome in the assay with C2C12 [9], with C2C12 [10], in the assay on C2C12 [11], in the assay with C2C12 [12], in the assay on C2C12 [13] and in the assay on C2C12 [14] was Active. Further, half-maximal inhibition in assay [4] (IC50) was put at 0.2 µM.

Consider `Cc1cc(Nc2cc(Cl)nc(Oc3ccc([N+](=O)[O-])cc3)n2)n[nH]1`, for which the 50% inhibitory concentration (IC50) was 0.002 µM in assay [15] and 0.2 µM in [4]. Further, the “fold change (FC)” value in assay [16] worked out at 2. For the same compound, in the assay on C2C12 [12], the result was Active.

A word on the IC50: it is the point on the concentration scale where inhibition reaches its midpoint.
